# Measured values: ChEMBL document CHEMBL3774372, “Design, physico-chemical properties and biological evaluation of some new N-[(phenoxy)alkyl]- and N-{2-[2-(phenoxy)ethoxy]ethyl}aminoalkanols as anticonvulsant agents” (Bioorg Med Chem, 2016)
# Calls of active or inactive are those of the source.
# Tests used:
# [1] = target: D(1B) dopamine receptor (Homo sapiens) (UniProt P21918); test: Displacement of [3H]SCH23390 from human recombinant Dopamine D5 receptor expressed in GH4 cells at 10^-5 M; format: cell-based
# How it was run: (§1)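 Radioligand displacement screen with the test agent at a single 10^-5 M concentration; receptor source and radioligand per target as tabulated (recombinant human cell lines or rat cerebral cortex/urinary bladder).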
# [2] = target: Type-2 angiotensin II receptor (Homo sapiens) (UniProt P50052); test: Displacement of [125I]CGP42112A from human recombinant AT2 receptor expressed in HEK293 cells at 10^-5 M; format: cell-based
# Chain of Type-2 angiotensin II receptor (Homo sapiens) (P50052 whole entry): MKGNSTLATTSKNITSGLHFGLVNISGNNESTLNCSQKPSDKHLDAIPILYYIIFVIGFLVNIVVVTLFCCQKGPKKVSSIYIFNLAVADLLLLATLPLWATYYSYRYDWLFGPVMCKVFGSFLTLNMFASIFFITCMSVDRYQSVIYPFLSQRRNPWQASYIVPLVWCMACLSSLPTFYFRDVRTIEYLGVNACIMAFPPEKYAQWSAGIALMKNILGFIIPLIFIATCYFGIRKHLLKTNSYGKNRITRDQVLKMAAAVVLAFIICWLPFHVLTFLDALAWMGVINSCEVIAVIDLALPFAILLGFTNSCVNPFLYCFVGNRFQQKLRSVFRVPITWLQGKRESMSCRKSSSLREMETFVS
# How it was run: (§2)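 Radioligand binding screen run at a single test concentration of 10^-5 M. Each target used its stated receptor source (human recombinant CHO or HEK-293 cells, endogenous cell lines, or rat tissue membranes) with the listed radioligand.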
# [3] = target: D(4) dopamine receptor (Homo sapiens) (UniProt P21917); test: Displacement of [3H]methylspiperone from human recombinant Dopamine D4.4 receptor expressed in CHO cells at 10^-5 M; format: cell-based; how it was run: as §1
# Chain of D(4) dopamine receptor (Homo sapiens) (P21917 whole entry): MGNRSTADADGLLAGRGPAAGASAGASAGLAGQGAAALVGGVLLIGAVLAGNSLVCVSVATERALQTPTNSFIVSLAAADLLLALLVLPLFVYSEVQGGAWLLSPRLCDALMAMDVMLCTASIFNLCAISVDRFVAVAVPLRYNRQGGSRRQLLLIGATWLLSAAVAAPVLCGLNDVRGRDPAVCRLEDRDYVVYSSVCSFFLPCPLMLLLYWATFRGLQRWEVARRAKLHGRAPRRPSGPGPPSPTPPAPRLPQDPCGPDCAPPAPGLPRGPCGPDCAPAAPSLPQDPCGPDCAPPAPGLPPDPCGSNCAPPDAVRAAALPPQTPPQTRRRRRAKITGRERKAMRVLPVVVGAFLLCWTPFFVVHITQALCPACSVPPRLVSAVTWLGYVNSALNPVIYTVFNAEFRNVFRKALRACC
# [4] = target: 5-hydroxytryptamine receptor 1B (Rattus norvegicus) (UniProt P28564); test: Displacement of [125I]CYP from rat cerebral cortex 5-HT1B receptor at 10^-5 M in the presence of isoproternol; format: tissue-based; how it was run: as §2
# [5] = target: 5-hydroxytryptamine receptor 7 (Homo sapiens) (UniProt P34969); test: Displacement of [3H]LSD from human recombinant 5-HT7 receptor expressed in CHO cells at 10^-5 M; format: cell-based; how it was run: as §2
# Mus musculus = test: Anticonvulsant activity in mouse assessed as protection against subcutaneous pentylenetetrazol-induced seizures at 30 mg/kg, ip measured after 4 hrs; format: functional, organism-based
# How it was run: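 Mice dosed ip as 0.5% methylcellulose suspension; pentylenetetrazole 85 mg/kg in 0.9% NaCl injected subcutaneously into posterior midline, animals watched at least 30 min. Protection = no threshold seizure (single clonic spasm episode lasting ≥5 s); scored protected/tested.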
# [6] = target: 5-hydroxytryptamine receptor 5A (Homo sapiens) (UniProt P47898); test: Displacement of [3H]LSD from human recombinant 5-HT5A receptor expressed in HEK293 cells at 10^-5 M; format: cell-based; how it was run: as §2
# Chain of 5-hydroxytryptamine receptor 5A (Homo sapiens) (P47898 whole entry): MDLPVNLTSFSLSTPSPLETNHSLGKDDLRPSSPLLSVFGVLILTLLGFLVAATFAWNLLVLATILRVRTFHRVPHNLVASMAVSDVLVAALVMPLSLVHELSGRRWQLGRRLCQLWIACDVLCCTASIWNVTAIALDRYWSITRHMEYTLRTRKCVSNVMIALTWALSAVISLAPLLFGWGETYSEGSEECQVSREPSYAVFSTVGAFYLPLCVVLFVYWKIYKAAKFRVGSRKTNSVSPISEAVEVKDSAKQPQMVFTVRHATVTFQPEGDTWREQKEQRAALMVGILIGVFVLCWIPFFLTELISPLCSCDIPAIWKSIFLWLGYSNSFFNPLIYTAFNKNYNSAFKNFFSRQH
# Rattus norvegicus [7] = test: Anticonvulsant activity in pilocarpine-induced status epilepticus Sprague-Dawley rat model at 30 mg/kg, ip after 0.5 hrs during post stage 3 seizure; format: functional, organism-based
# How it was run: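 Rats given pilocarpine 50 mg/kg ip and observed to first convulsive seizure (Racine stage 3–5, time zero); test drug then given ip in 0.5% methylcellulose. Efficacy = halting further stage 3–5 convulsive seizures; scored protected/tested, time after first stage 3 seizure.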
# [8] = target: D(2) dopamine receptor (Homo sapiens) (UniProt P14416); test: Displacement of [3H]methylspiperone from human recombinant Dopamine D2S receptor expressed in HEK293 cells at 10^-5 M; format: cell-based; how it was run: as §1
# [9] = target: Adenosine receptor A2a (Homo sapiens) (UniProt P29274); test: Displacement of [3H]CGS 21680 from human recombinant adenosine A2a receptor expressed in HEK293 cells at 10^-5 M; format: cell-based; how it was run: as §2
# Rattus norvegicus [10] = species: Rattus norvegicus; test: Displacement of [[…]]batrachotoxin from rat cerebral cortex Sodium channel site 2 at 10^-5 M; format: tissue-based
# [11] = target: Beta-1 adrenergic receptor (Homo sapiens) (UniProt P08588); test: Displacement of [3H](-)CGP12177 from human recombinant Beta-1 adrenergic receptor expressed in HEK293 cells at 10^-5 M; format: cell-based; how it was run: as §2
# Chain of Beta-1 adrenergic receptor (Homo sapiens) (P08588 whole entry, looked up): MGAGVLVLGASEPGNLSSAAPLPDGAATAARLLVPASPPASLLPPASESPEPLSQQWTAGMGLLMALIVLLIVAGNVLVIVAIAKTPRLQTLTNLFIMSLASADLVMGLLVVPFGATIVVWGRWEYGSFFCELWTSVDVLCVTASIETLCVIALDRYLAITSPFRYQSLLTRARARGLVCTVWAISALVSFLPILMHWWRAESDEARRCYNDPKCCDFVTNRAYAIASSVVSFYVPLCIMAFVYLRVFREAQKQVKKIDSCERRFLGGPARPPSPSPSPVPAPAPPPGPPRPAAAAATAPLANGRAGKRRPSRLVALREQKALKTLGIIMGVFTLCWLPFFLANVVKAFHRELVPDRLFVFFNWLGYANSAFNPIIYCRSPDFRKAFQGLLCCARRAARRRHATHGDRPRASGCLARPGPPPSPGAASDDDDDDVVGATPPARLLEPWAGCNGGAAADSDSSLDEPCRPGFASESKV
# CHO = test: Displacement of [3H]DADLE from human recombinant delta-type 2 opioid receptor expressed in CHO cells at 10^-5 M; format: cell-based; how it was run: as §2
# [12] = target: 5-hydroxytryptamine receptor 3A (Homo sapiens) (UniProt P46098); test: Displacement of [3H]BRL43694 from human recombinant 5-HT3 receptor expressed in CHO cells at 10^-5 M; format: cell-based; how it was run: as §2
# Chain of 5-hydroxytryptamine receptor 3A (Homo sapiens) (P46098 whole entry): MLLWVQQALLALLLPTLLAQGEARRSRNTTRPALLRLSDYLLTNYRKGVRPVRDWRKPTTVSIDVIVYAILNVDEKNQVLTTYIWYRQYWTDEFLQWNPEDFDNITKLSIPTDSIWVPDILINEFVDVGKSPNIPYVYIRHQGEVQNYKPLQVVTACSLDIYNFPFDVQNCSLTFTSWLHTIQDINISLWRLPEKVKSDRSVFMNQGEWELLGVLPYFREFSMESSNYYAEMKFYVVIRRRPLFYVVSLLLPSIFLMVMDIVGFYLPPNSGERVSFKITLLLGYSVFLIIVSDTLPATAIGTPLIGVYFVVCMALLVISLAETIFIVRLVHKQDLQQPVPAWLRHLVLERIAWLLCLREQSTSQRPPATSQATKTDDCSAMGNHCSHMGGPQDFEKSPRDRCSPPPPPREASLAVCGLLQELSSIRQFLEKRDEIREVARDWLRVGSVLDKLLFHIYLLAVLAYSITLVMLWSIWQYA
# Rattus norvegicus [13] = species: Rattus norvegicus; test: Displacement of [3H]alpha,beta-MeATP from rat urinary bladder P2X receptor at 10^-5 M; how it was run: as §1
# [14] = target: Muscarinic acetylcholine receptor M3 (Homo sapiens) (UniProt P20309); test: Displacement of [3H]4-DAMP from human recombinant muscarinic M3 receptor expressed in CHO cells at 10^-5 M; format: cell-based; how it was run: as §2
# [15] = target: 5-hydroxytryptamine receptor 6 (Homo sapiens) (UniProt P50406); test: Displacement of [3H]LSD from human recombinant 5-HT6 receptor expressed in CHO cells at 10^-5 M; format: cell-based; how it was run: as §2
# Chain of 5-hydroxytryptamine receptor 6 (Homo sapiens) (P50406 whole entry): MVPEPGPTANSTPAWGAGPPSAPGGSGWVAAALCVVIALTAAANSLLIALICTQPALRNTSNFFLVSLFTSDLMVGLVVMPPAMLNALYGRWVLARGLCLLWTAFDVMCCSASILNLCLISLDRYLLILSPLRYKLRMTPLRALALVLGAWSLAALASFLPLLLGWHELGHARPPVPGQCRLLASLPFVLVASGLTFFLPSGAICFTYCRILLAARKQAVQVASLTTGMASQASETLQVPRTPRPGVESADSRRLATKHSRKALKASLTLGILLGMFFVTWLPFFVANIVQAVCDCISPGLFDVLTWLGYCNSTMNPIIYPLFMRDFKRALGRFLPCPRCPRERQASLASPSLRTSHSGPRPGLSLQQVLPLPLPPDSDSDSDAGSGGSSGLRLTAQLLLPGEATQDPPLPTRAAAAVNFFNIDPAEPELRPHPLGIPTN
# [16] = target: 5-hydroxytryptamine receptor 2A (Homo sapiens) (UniProt P28223); test: Displacement of [3H]ketanserin from human recombinant 5-HT2A receptor expressed in HEK293 cells at 10^-5 M; format: cell-based; how it was run: as §1
# Chain of 5-hydroxytryptamine receptor 2A (Homo sapiens) (P28223 whole entry): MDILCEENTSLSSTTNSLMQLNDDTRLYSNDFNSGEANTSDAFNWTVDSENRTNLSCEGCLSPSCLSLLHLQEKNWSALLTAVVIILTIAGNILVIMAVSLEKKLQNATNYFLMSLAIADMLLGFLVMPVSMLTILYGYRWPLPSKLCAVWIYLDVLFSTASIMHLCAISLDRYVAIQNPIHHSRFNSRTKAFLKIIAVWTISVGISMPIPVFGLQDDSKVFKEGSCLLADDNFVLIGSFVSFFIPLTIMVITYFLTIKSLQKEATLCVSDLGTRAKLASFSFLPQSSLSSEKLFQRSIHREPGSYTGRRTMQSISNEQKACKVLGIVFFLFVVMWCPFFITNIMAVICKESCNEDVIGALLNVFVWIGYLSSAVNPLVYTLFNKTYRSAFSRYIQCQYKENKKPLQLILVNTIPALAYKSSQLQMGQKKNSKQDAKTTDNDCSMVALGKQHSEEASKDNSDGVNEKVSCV
# [17] = target: 5-hydroxytryptamine receptor 2C (Homo sapiens) (UniProt P28335); test: Displacement of [3H][…] from human recombinant 5-HT2C receptor expressed in HEK293 cells at 10^-5 M; format: cell-based; how it was run: as §1
# Chain of 5-hydroxytryptamine receptor 2C (Homo sapiens) (P28335 whole entry): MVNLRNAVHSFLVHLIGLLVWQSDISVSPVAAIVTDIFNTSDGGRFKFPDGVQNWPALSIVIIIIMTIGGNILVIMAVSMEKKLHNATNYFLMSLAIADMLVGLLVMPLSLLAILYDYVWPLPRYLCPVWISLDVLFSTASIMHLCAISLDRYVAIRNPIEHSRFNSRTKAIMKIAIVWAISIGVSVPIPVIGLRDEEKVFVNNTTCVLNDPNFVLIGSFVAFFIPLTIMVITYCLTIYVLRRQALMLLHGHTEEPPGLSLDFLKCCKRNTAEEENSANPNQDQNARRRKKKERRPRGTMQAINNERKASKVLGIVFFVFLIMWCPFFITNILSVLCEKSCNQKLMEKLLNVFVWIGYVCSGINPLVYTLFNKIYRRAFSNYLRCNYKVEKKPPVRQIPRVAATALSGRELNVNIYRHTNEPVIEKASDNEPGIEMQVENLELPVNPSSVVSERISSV
# [18] = target: Prostaglandin E2 receptor EP2 subtype (Homo sapiens) (UniProt P43116); test: Displacement of [3H]PGE2 from human recombinant prostanoid EP2 receptor expressed in HEK293 cells at 10^-5 M; format: cell-based; how it was run: as §2
# Chain of Prostaglandin E2 receptor EP2 subtype (Homo sapiens) (P43116 whole entry): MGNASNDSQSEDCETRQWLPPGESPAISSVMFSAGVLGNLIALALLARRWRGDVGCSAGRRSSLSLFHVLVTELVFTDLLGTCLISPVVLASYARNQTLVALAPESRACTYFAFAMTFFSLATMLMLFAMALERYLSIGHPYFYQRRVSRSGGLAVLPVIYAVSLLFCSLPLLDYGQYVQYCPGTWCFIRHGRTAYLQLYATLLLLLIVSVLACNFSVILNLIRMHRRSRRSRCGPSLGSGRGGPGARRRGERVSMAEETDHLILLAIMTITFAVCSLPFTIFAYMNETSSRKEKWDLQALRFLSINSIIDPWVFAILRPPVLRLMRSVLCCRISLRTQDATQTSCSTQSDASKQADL
# [19] = target: Adenosine receptor A3 (Homo sapiens) (UniProt P0DMS8); test: Displacement of [125I]ABMECA from human recombinant adenosine A3 receptor expressed in HEK293 cells at 10^-5 M; format: cell-based; how it was run: as §2
# [20] = target: Prostaglandin E2 receptor EP4 subtype (Homo sapiens) (UniProt P35408); test: Displacement of [3H]PGE2 from human recombinant prostanoid EP4 receptor expressed in HEK293 cells at 10^-5 M; format: cell-based; how it was run: as §2
# [21] = target: D(3) dopamine receptor (Homo sapiens) (UniProt P35462); test: Displacement of [3H]methylspiperone from human recombinant Dopamine D3 receptor expressed in CHO cells at 10^-5 M; format: cell-based; how it was run: as §1
# [22] = target: Muscarinic acetylcholine receptor M1 (Homo sapiens) (UniProt P11229); test: Displacement of [3H]pirenzepine from human recombinant muscarinic M1 receptor expressed in CHO cells at 10^-5 M; format: cell-based; how it was run: as §1
# [23] = target: Histamine H1 receptor (Homo sapiens) (UniProt P35367); test: Displacement of [3H]pyrilamine from human recombinant histamine H1 receptor expressed in HEK293 cells at 10^-5 M; format: cell-based; how it was run: as §1
# Chain of Histamine H1 receptor (Homo sapiens) (P35367 whole entry): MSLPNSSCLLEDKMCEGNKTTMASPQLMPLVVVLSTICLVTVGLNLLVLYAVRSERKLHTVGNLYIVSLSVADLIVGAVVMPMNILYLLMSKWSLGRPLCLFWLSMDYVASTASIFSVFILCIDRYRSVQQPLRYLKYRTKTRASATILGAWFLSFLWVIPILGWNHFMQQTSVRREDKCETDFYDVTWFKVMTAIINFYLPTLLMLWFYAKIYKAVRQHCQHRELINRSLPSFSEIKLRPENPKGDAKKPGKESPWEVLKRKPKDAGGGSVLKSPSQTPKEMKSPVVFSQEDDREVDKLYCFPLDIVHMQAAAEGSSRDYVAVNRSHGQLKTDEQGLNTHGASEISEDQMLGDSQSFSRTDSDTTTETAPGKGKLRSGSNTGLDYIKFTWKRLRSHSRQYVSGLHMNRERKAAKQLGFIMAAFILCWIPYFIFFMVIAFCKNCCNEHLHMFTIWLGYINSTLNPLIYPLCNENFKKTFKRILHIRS
# [24] = target: Translocator protein (Rattus norvegicus) (UniProt P16257); test: Displacement of [3H]PK 11195 from rat heart peripheral-type benzodiazepine receptor at 10^-5 M; how it was run: as §2
# Chain of Translocator protein (Rattus norvegicus) (P16257 whole entry, looked up): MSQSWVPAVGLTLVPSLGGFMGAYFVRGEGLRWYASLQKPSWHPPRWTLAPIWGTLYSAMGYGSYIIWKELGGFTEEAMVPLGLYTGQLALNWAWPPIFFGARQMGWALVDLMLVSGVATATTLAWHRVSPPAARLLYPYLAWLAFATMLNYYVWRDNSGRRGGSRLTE
# [25] = target: Glucocorticoid receptor (Homo sapiens) (UniProt P04150); test: Displacement of [3H]dexamethasone from glucocorticoid receptor in human IM9 cells at 10^-5 M; format: cell-based; settings: IM-9; how it was run: as §1
# Rattus norvegicus [26] = species: Rattus norvegicus; test: Displacement of [35S]dATPalpha S from rat cerebral cortex P2Y receptor at 10^-5 M; format: tissue-based; how it was run: as §2
# [27] = target: Cholecystokinin receptor type A (Homo sapiens) (UniProt P32238); test: Displacement of [125I]CCK-8s from human recombinant CCK-A receptor expressed in CHO cells at 10^-5 M; format: cell-based; how it was run: as §2
# [28] = target: B2 bradykinin receptor (Homo sapiens) (UniProt P30411); test: Displacement of [3H]bradykinin from human recombinant B2 bradykinin receptor at 10^-5 M; how it was run: as §1
# Chain of B2 bradykinin receptor (Homo sapiens) (P30411 whole entry): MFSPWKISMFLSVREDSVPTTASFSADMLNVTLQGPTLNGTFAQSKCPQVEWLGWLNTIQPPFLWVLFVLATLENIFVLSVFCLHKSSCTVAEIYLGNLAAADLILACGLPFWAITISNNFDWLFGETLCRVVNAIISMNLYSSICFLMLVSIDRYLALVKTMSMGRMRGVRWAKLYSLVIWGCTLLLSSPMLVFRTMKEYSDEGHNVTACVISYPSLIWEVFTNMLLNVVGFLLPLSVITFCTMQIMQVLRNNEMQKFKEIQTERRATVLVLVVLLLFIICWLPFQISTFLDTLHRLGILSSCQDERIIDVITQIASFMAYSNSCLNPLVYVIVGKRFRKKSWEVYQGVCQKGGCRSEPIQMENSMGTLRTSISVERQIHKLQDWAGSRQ
# Rattus norvegicus [29] = species: Rattus norvegicus; test: Displacement of [3H]GABA from rat cerebral cortex GABA receptor at 10^-5 M; format: tissue-based; how it was run: as §2
# [30] = target: Histamine H2 receptor (Homo sapiens) (UniProt P25021); test: Displacement of [125I]APT from human recombinant histamine H2 receptor expressed in CHO cells at 10^-5 M; format: cell-based; how it was run: as §2
SMILES,inhibition [1] [%],inhibition [2] [%],inhibition [3] [%],inhibition [4] [%],inhibition [5] [%],Activity (Mus musculus),inhibition [6] [%],Activity (Rattus norvegicus [7]),inhibition [8] [%],inhibition [9] [%],inhibition (Rattus norvegicus [10]) [%],inhibition [11] [%],inhibition (CHO) [%],inhibition [12] [%],inhibition (Rattus norvegicus [13]) [%],inhibition [14] [%],inhibition [15] [%],inhibition [16] [%],inhibition [17] [%],inhibition [18] [%],also measured
Cc1cccc(C)c1OCCOCCN[C@H](C)CO,10.1,6.4,40.9,-1.8,24.5,inactive,4.2,inactive,12,-0.8,54.9,4.8,-1.7,29.4,3.5,8.5,6.7,22.6,34.7,3.4,inhibition [19]: -1.8%; inhibition [20]: 14.9%; inhibition [21]: 44.1%; inhibition [22]: 6%; inhibition [23]: 22.7%; inhibition [24]: -3.9%; inhibition [25]: 31.3%; inhibition (Rattus norvegicus [26]): 9.4%; inhibition [27]: -3.6%; inhibition [28]: -3.9%; inhibition (Rattus norvegicus [29]): 0.8%; inhibition [30]: 0.6%
Cc1cccc(C)c1OCCOCCN[C@@H](C)CO,5.2,11.7,35.8,16.5,24.6,inactive,10.7,inactive,14.7,-4,79,11.1,-2.2,12.3,4.8,4.4,15.4,32.1,47.4,11.2,inhibition [19]: 3%; inhibition [20]: 3%; inhibition [21]: 57.4%; inhibition [22]: 22.8%; inhibition [23]: 14.1%; inhibition [24]: -6.7%; inhibition [25]: 8.3%; inhibition (Rattus norvegicus [26]): 9.4%; inhibition [27]: 2.2%; inhibition [28]: 1.6%; inhibition (Rattus norvegicus [29]): 17.7%; inhibition [30]: 17.1%
